# Published values from different studies.
# Protocols differ between the studies behind these lines.
# Organism: Mycobacterium tuberculosis
# Effect on: microbial growth
SMILES,technique,strain,time,MIC
COC(=O)c1cc(-c2cccc(NC(=O)Nc3ccc(F)c(F)c3)c2)on1,,ATCC27294 H37RV,7 days,0.5 µg/mL
CO[C@H]1/C=C/O[C@@]2(C)Oc3c(C)c(O)c4c(O)c(c(/C=N/N5CCN(C)CC5)c(O)c4c3C2=O)NC(=O)/C(C)=C\C=C\[C@H](C)[C@H](O)[C@@H](C)[C@@H](O)[C@@H](C)[C@H](OC(C)=O)[C@@H]1C,,H37RV,5 days,0.012 µM
CN(C)c1ccc(C=NC2=NN(c3ccccc3)C(=O)C2=NNc2nc(-c3ccccc3)cs2)cc1,resazurin,H37RV,,6.25 µg/mL
COC(=O)c1cc(-c2cccc(NC(=S)Nc3cccc(Cl)c3)c2)on1,,ATCC27294 H37RV,7 days,4 µg/mL
Cc1cn2c(C(=O)NCc3ccc(S(F)(F)(F)(F)F)cc3)c(C)nc2s1,,H37RV,5 days,0.4 µM
CC[C@@H](CO)NCCN[C@@H](CC)CO,resazurin,H37RA,14 days,1 µg/mL
C=C[C@@H](O)C#CC#C[C@@H](O)/C=C\CCCCCCC,resazurin,ATCC27294 H37RV,7 days,26.7 µg/mL
O=C1C(=NNc2nc(-c3ccccc3)cs2)C(N=Cc2ccc(O)c(O)c2)=NN1c1ccccc1,resazurin,H37RV,,3.12 µg/mL
Cc1ccc(C)n1-c1ccc(-c2nnco2)cc1,broth dilution,H37RV,21 days,4 µg/mL
CO[C@H]1/C=C/O[C@@]2(C)Oc3c(C)c(O)c4c(O)c(c(/C=N/N5CCN(C)CC5)c(O)c4c3C2=O)NC(=O)/C(C)=C\C=C\[C@H](C)[C@H](O)[C@@H](C)[C@@H](O)[C@@H](C)[C@H](OC(C)=O)[C@@H]1C,,,,0.02 µg/mL
Cc1ccc(C)n1-c1ccc(-c2nnc(-c3ccc(Br)cc3)[nH]2)cc1,broth dilution,H37RV,21 days,2 µg/mL
CNC(=O)c1cc(Oc2ccc(NC(=O)Nc3ccc(Cl)c(C(F)(F)F)c3)cc2)ccn1,,H37RV,,25 µM
O=C(C1CCCN(S(=O)(=O)c2ccc([N+](=O)[O-])cc2)C1)N1CCN(C(c2ccc(F)cc2)c2ccc(F)cc2)CC1 (stereo not shown),,ATCC27294 H37RV,,> 25 µg/mL
Cc1ccc(NC(=O)c2ccccc2)cc1Nc1nccn1-c1cc(NC2CCCC2)ncn1,,W4,,> 20 µM
CCCC1CCC2(CC1)SCC(=O)N2NC(=O)c1[nH]c2ccc(Cl)cc2c1-c1ccccc1 (stereo not shown),,ATCC27294 H37RV,,31 µM
CC[C@@H](CO)NCCN[C@@H](CC)CO,,ATCC27294 H37RV,7 days,1 µg/mL
Cc1ccc(C)n1-c1ccc(-c2nnc(-c3ccc(N(C)C)cc3)[nH]2)cc1,broth dilution,H37RV,21 days,16 µg/mL
COC(=O)c1cc(-c2cccc(NC(=S)Nc3ccc(F)cc3F)c2)on1,,ATCC27294 H37RV,7 days,2 µg/mL
N#Cc1cc(C(F)(F)F)cc2c(=O)nc(N3CCN(CC4CC4)CC3)sc12,resazurin,H37RV,,> 2 µM
CO[C@H]1/C=C/O[C@@]2(C)Oc3c(C)c(O)c4c(O)c(c(/C=N/N5CCN(C)CC5)c(O)c4c3C2=O)NC(=O)/C(C)=C\C=C\[C@H](C)[C@H](O)[C@@H](C)[C@@H](O)[C@@H](C)[C@H](OC(C)=O)[C@@H]1C,,H37RA,,0.008 µg/mL
O=C1C(=NNc2nc(-c3ccccc3)cs2)C(N=Cc2ccccc2Cl)=NN1c1ccccc1,resazurin,H37RV,,25 µg/mL
O=C(NN1C(=O)CSC12CCCCC2)c1[nH]c2ccc(Cl)cc2c1-c1ccccc1,,ATCC27294 H37RV,,16 µM
C[C@H]1O[C@H](O[C@H]2CC[C@H](n3ccc(NC(=O)c4ccc(NC(=O)[C@@](C)(N)CO)cc4)nc3=O)O[C@@H]2C)[C@H](O)[C@@H](O)[C@@H]1N(C)C,,H37RA,,0.8 µM
COC(=O)c1cc(-c2cccc(NC(=O)Nc3cccc(Cl)c3)c2)on1,,ATCC27294 H37RV,7 days,0.5 µg/mL
CC(C)[C@H]1CO[C@]23CCN(Cc4ccccc4)C[C@H]2CCC(=O)N13,resazurin,H37RV,7 days,5.73 µM
O=[N+]([O-])c1cn2c(n1)OC[C@@H](OCc1ccc(N3CCCCC3)nc1)C2,,H37RV,,0.4 to 0.8 µg/mL
COC(=O)c1cc(-c2cccc(NC(=O)Nc3cccc(Cl)c3Cl)c2)on1,,ATCC27294 H37RV,7 days,0.5 µg/mL
CN[C@H](CC(C)C)C(=O)N[C@H]1C(=O)N[C@@H](CC(N)=O)C(=O)N[C@H]2C(=O)N[C@H]3C(=O)N[C@H](C(=O)N[C@H](C(=O)O)c4cc(O)cc(O)c4-c4cc3ccc4O)[C@H](O)c3ccc(c(Cl)c3)Oc3cc2cc(c3O[C@@H]2O[C@H](CO)[C@@H](O)[C@H](O)[C@H]2O[C@H]2C[C@](C)(N)[C@H](O)[C@H](C)O2)Oc2ccc(cc2Cl)[C@H]1O,,H37RV,14 days,12.5 µg/mL
CC[C@@H](CO)NCCN[C@@H](CC)CO,,H37RV,5 days,6.6 µM
NNC(=O)c1ccncc1,,H37RV,,0.05 µg/mL
COc1cc(C=NC2=NN(c3ccccc3)C(=O)C2=NNc2nc(-c3ccccc3)cs2)ccc1O,resazurin,H37RV,,12.5 µg/mL
O=C(CCNS(=O)(=O)c1ccc([N+](=O)[O-])cc1)N1CCN(C(c2ccc(F)cc2)c2ccc(F)cc2)CC1,,ATCC27294 H37RV,,25 µg/mL
NNC(=O)c1ccncc1,resazurin,H37RV,,0.8 µM
COC1C(O)C(n2ccc(=O)[nH]c2=O)OC1C(OC1OC(C(=O)NC2CCCCNC2=O)=CC(O)C1O)C(N)=O (stereo not shown),resazurin,H37RV,,12.5 µg/mL
CCCC1CCC2(CC1)SC(C)C(=O)N2NC(=O)c1[nH]c2ccc(Cl)cc2c1-c1ccccc1 (stereo not shown),,ATCC27294 H37RV,,1000 µM
CC(C)[C@H]1CO[C@]23CCN(Cc4ccc(OC(F)(F)F)cc4)C[C@H]2CCC(=O)N13,resazurin,H37RV,7 days,0.17 µM
COC(=O)c1cc(-c2cccc(NC(=O)Nc3ccccc3OC)c2)on1,,ATCC27294 H37RV,7 days,0.5 µg/mL
Cc1c(Cc2cccc(Cl)c2)c(=O)n2c([nH]c3ccccc32)c1C#N,broth dilution,H37RV,,> 128 µg/mL
CC(C)=CCCC(C)CC1CC(=O)c2ccc(O)cc2O1 (stereo not shown),broth dilution,H37RV,,100 µg/mL
Cc1c(Cc2ccccc2Cl)c(=O)n2c([nH]c3ccccc32)c1C#N,broth dilution,H37RV,,> 128 µg/mL
O=C(NN1C(=O)CSC12CCC(c1ccccc1)CC2)c1[nH]c2ccc(Cl)cc2c1-c1ccccc1 (stereo not shown),,ATCC27294 H37RV,,3.9 µM
COC(=O)c1cc(-c2cccc(NC(=O)Nc3ccc(F)cc3)c2)on1,,ATCC27294 H37RV,7 days,0.5 µg/mL
CO[C@H]1/C=C/O[C@@]2(C)Oc3c(C)c(O)c4c(O)c(c(/C=N/N5CCN(C)CC5)c(O)c4c3C2=O)NC(=O)/C(C)=C\C=C\[C@H](C)[C@H](O)[C@@H](C)[C@@H](O)[C@@H](C)[C@H](OC(C)=O)[C@@H]1C,resazurin,H37RA,14 days,0.06 µg/mL
